According to paper PMC9116722 (Cancer chemotherapy and pharmacology, 2022):
One block for each compound: values may come before it.

Key:
[1] = phase 3 maintenance trials ref 25-27; cited from earlier work
sporadic ovarian cancer = sporadic ovarian cancer ref 43; cited from earlier work
[2] = Non-compartmental pharmacokinetics; format: in vivo, human
Summary of the method: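 Patients took oral drug twice daily, continuously, at 50–500 mg BID. Plasma parent drug and active metabolite M8 were measured by a validated assay. Parameters were derived non-compartmentally on day 1 and reported as geometric mean (SD). Accumulation indices for Cmax and AUC0–8 were compared with theoretical values from D1 half-lives. Dose proportionality was tested on day-1 Cmax and AUC0-inf (95% CI of coefficient including 1).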

[3] = metabolite M8, geometric mean (SD)

SMILES: NC(=O)c1cccc2cn(-c3ccc([C@@H]4CCCNC4)cc3)nc12 [niraparib]
grade 3 or 4 anemia [1]: 25%

SMILES: CNCc1ccc(-c2[nH]c3cc(F)cc4c3c2CCNC4=O)cc1 [rucaparib]
grade 3 or 4 anemia [1]: 19%

SMILES: O=C(c1cc(Cc2n[nH]c(=O)c3ccccc23)ccc1F)N1CCN(C(=O)C2CC2)CC1 [olaparib]
grade 3 or 4 anemia [1]: 19% | patients with objective responses (sporadic ovarian cancer): 24%

M8/ABT-888 metabolic ratio, AUC0-inf ([2]; day 1): 0.21 (1.9) | M8/ABT-888 metabolic ratio, Cmax ([2]; day 1): 0.11 (1.8) | theoretical accumulation index ([2]; metabolite M8, from D1 half-lives, geometric mean (SD)): 1.51 (1.25) | accumulation index for AUC0–8 [2, 3]: 1.59 (1.41) | accumulation index for Cmax [2, 3]: 1.51 (1.34)
SMILES: CC1(c2nc3c(C(N)=O)cccc3[nH]2)CCC(=O)N1 (stereo not drawn) [M8]
